“And” between values parts separate entries of the source, which are not always exact repeats. Equal values may be shown once.
Tested on: Fibroblast
Experiment: Multiplex assay against human fibroblast
Format: toxicity, cell-based
Settings: number of replicates 2
Method in brief: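 Cells stained live at seeding with Hoechst33342, BioTracker Green Microtubule Cytoskeleton Dye, MitoTracker Red and Annexin V Alexa Fluor 680 were imaged on a CQ1 microscope at 37°C and 5% CO2 after compound addition. Their classification by CellPathfinder machine-learning gating ran from Hoechst high-intensity objects versus normal cells, to healthy, pyknosed or fragmented nuclei among normal cells, to mitotic or apoptotic among pyknosed cells. Tubulin, mitochondrial-mass and membrane-permeability phenotypes are per cents of healthy-nucleus cells.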

[1] = 12 h, 1 µM, compound concentration 1 uM
[2] = 12 h, 10 µM, compound concentration 10 uM
[3] = 24 h, 1 µM, compound concentration 1 uM
[4] = 24 h, 10 µM, compound concentration 10 uM
[5] = 48 h, 1 µM, compound concentration 1 uM
[6] = 48 h, 10 µM, compound concentration 10 uM

Structure (SMILES): COc1cc(Nc2cnc(C#N)c(O[C@H](C)CN(C)C)n2)ncc1-c1cnn(C)c1
- Population Apoptotic (%) [1]: 37% and 47%
- Population Fragmented Nuclei (%) [1]: 12% and 13%
- Population Healthy Nuclei (%) [1]: 67% and 77%
- Population Hoechst High Intensity Objects (%) [1]: 0%
- Population Membrane Permeable-Phenotype (%) [1]: 3% and 2%
- Population Mitochondria Different-Phenotype (%) [1]: 1%
- Population Mitotic Cells (%) [1]: 62% and 52%
- Population Normal (%) [1]: 100%
- Population Pyknosed Nuclei (%) [1]: 20% and 9%
- Population Tubulin-Different-Phenotype (%) [1]: 11% and 3%
- Total Cell Count [1]: 185 and 222
- Population Apoptotic (%) [2]: 37% and 41%
- Population Fragmented Nuclei (%) [2]: 24% and 26%
- Population Healthy Nuclei (%) [2]: 69% and 64%
- Population Hoechst High Intensity Objects (%) [2]: 0%
- Population Membrane Permeable-Phenotype (%) [2]: 2% and 4%
- Population Mitochondria Different-Phenotype (%) [2]: 0%
- Population Mitotic Cells (%) [2]: 62% and 58%
- Population Normal (%) [2]: 99% and 100%
- Population Pyknosed Nuclei (%) [2]: 5% and 8%
- Population Tubulin-Different-Phenotype (%) [2]: 26% and 17%
- Total Cell Count [2]: 300 and 346
- Population Apoptotic (%) [3]: 50% and 40%
- Population Fragmented Nuclei (%) [3]: 9% and 11%
- Population Healthy Nuclei (%) [3]: 80% and 78%
- Population Hoechst High Intensity Objects (%) [3]: 0%
- Population Membrane Permeable-Phenotype (%) [3]: 2% and 3%
- Population Mitochondria Different-Phenotype (%) [3]: 2% and 1%
- Population Mitotic Cells (%) [3]: 50% and 60%
- Population Normal (%) [3]: 100%
- Population Pyknosed Nuclei (%) [3]: 9%
- Population Tubulin-Different-Phenotype (%) [3]: 13% and 5%
- Total Cell Count [3]: 168 and 206
- Population Apoptotic (%) [4]: 61% and 70%
- Population Fragmented Nuclei (%) [4]: 28% and 29%
- Population Healthy Nuclei (%) [4]: 67% and 65%
- Population Hoechst High Intensity Objects (%) [4]: 1% and 0%
- Population Membrane Permeable-Phenotype (%) [4]: 3% and 0%
- Population Mitochondria Different-Phenotype (%) [4]: 1% and 0%
- Population Mitotic Cells (%) [4]: 38% and 30%
- Population Normal (%) [4]: 98% and 100%
- Population Pyknosed Nuclei (%) [4]: 4% and 5%
- Population Tubulin-Different-Phenotype (%) [4]: 24% and 13%
- Total Cell Count [4]: 292 and 355
- Population Apoptotic (%) [5]: 43% and 64%
- Population Fragmented Nuclei (%) [5]: 14% and 12%
- Population Healthy Nuclei (%) [5]: 75% and 80%
- Population Hoechst High Intensity Objects (%) [5]: 0%
- Population Membrane Permeable-Phenotype (%) [5]: 0% and 1%
- Population Mitochondria Different-Phenotype (%) [5]: 0%
- Population Mitotic Cells (%) [5]: 56% and 35%
- Population Normal (%) [5]: 100%
- Population Pyknosed Nuclei (%) [5]: 9% and 6%
- Population Tubulin-Different-Phenotype (%) [5]: 8% and 1%
- Total Cell Count [5]: 170 and 205
- Population Apoptotic (%) [6]: 43% and 75%
- Population Fragmented Nuclei (%) [6]: 27% and 30%
- Population Healthy Nuclei (%) [6]: 66%
- Population Hoechst High Intensity Objects (%) [6]: 0%
- Population Membrane Permeable-Phenotype (%) [6]: 1% and 2%
- Population Mitochondria Different-Phenotype (%) [6]: 0%
- Population Mitotic Cells (%) [6]: 56% and 25%
- Population Normal (%) [6]: 100% and 99%
- Population Pyknosed Nuclei (%) [6]: 5% and 3%
- Population Tubulin-Different-Phenotype (%) [6]: 29% and 12%
- Total Cell Count [6]: 312 and 369

Structure (SMILES): Cc1ccc2c(c1CCC(=O)O)CC[C@@H](NS(=O)(=O)c1ccc(Cl)cc1)C2 [TERUTROBAN]
- Population Apoptotic (%) [1]: 25% and 43%
- Population Fragmented Nuclei (%) [1]: 8%
- Population Healthy Nuclei (%) [1]: 71% and 75%
- Population Hoechst High Intensity Objects (%) [1]: 0%
- Population Membrane Permeable-Phenotype (%) [1]: 5% and 3%
- Population Mitochondria Different-Phenotype (%) [1]: 1%
- Population Mitotic Cells (%) [1]: 74% and 56%
- Population Normal (%) [1]: 100%
- Population Pyknosed Nuclei (%) [1]: 19% and 15%
- Population Tubulin-Different-Phenotype (%) [1]: 10% and 7%
- Total Cell Count [1]: 221 and 236
- Population Apoptotic (%) [2]: 40% and 55%
- Population Fragmented Nuclei (%) [2]: 8% and 15%
- Population Healthy Nuclei (%) [2]: 69% and 67%
- Population Hoechst High Intensity Objects (%) [2]: 0%
- Population Membrane Permeable-Phenotype (%) [2]: 11% and 7%
- Population Mitochondria Different-Phenotype (%) [2]: 1% and 0%
- Population Mitotic Cells (%) [2]: 59% and 44%
- Population Normal (%) [2]: 100%
- Population Pyknosed Nuclei (%) [2]: 21% and 16%
- Population Tubulin-Different-Phenotype (%) [2]: 26% and 19%
- Total Cell Count [2]: 203 and 208
- Population Apoptotic (%) [3]: 50% and 40%
- Population Fragmented Nuclei (%) [3]: 10% and 14%
- Population Healthy Nuclei (%) [3]: 74% and 75%
- Population Hoechst High Intensity Objects (%) [3]: 0%
- Population Membrane Permeable-Phenotype (%) [3]: 1%
- Population Mitochondria Different-Phenotype (%) [3]: 1% and 0%
- Population Mitotic Cells (%) [3]: 50% and 59%
- Population Normal (%) [3]: 100%
- Population Pyknosed Nuclei (%) [3]: 14% and 10%
- Population Tubulin-Different-Phenotype (%) [3]: 9% and 3%
- Total Cell Count [3]: 219 and 249
- Population Apoptotic (%) [4]: 52% and 51%
- Population Fragmented Nuclei (%) [4]: 10% and 14%
- Population Healthy Nuclei (%) [4]: 73% and 72%
- Population Hoechst High Intensity Objects (%) [4]: 0%
- Population Membrane Permeable-Phenotype (%) [4]: 5% and 8%
- Population Mitochondria Different-Phenotype (%) [4]: 2% and 0%
- Population Mitotic Cells (%) [4]: 47% and 48%
- Population Normal (%) [4]: 100%
- Population Pyknosed Nuclei (%) [4]: 16% and 13%
- Population Tubulin-Different-Phenotype (%) [4]: 20% and 11%
- Total Cell Count [4]: 218 and 222
- Population Apoptotic (%) [5]: 70% and 77%
- Population Fragmented Nuclei (%) [5]: 13% and 14%
- Population Healthy Nuclei (%) [5]: 77% and 76%
- Population Hoechst High Intensity Objects (%) [5]: 0%
- Population Membrane Permeable-Phenotype (%) [5]: 5% and 2%
- Population Mitochondria Different-Phenotype (%) [5]: 0%
- Population Mitotic Cells (%) [5]: 30% and 22%
- Population Normal (%) [5]: 100%
- Population Pyknosed Nuclei (%) [5]: 8%
- Population Tubulin-Different-Phenotype (%) [5]: 7% and 1%
- Total Cell Count [5]: 225 and 259
- Population Apoptotic (%) [6]: 62% and 38%
- Population Fragmented Nuclei (%) [6]: 8% and 16%
- Population Healthy Nuclei (%) [6]: 79% and 77%
- Population Hoechst High Intensity Objects (%) [6]: 0%
- Population Membrane Permeable-Phenotype (%) [6]: 6% and 3%
- Population Mitochondria Different-Phenotype (%) [6]: 1% and 0%
- Population Mitotic Cells (%) [6]: 37% and 61%
- Population Normal (%) [6]: 100%
- Population Pyknosed Nuclei (%) [6]: 12% and 5%
- Population Tubulin-Different-Phenotype (%) [6]: 12%
- Total Cell Count [6]: 230 and 225

From ChEMBL document CHEMBL5303300, “EUbOPEN Chemogenomics Library - Multiplex” (2023)
